Here are results for 7 compounds from ChEMBL document CHEMBL3351780, “Novel hybrids of metronidazole and quinolones: synthesis, bioactive evaluation, cytotoxicity, preliminary antimicrobial mechanism and effect of metal ions on their transportation by human serum albumin” (Eur J Med Chem, 2014).

In one data set the test system is Saccharomyces cerevisiae. Kind of data set: Antifungal activity against Saccharomyces cerevisiae after 24 hrs by microbroth dilution method. Format: functional. The procedure, abridged: (§1)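 Spore suspension prepared in sterile distilled water from one-day-old cultures on Sabouraud agar, final 1-5 x 10^3 spores/mL. Compounds were serially diluted in RPMI 1640 to give eleven dilutions. Incubation at 35 °C for 24 h. Growth read visually and spectrophotometrically, in triplicate. MIC is the lowest concentration with complete inhibition.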

Data set [1] in a line: Antibacterial activity against Eberthella typhosa by two-fold serial dilution method. Format: functional. The method in brief: (§2)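 MIC read as the lowest concentration giving complete growth inhibition. Two-fold serial dilutions were made in 96-well plates following NCCLS, giving a series down to 0.5 µg/mL (…32, 16, 8, 4, 2, 1, 0.5). Plates were inoculated and incubated at 37 °C for 24 h. A DMSO-with-inoculum control without drug was included. Growth was monitored visually and spectrophotometrically, in triplicate.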

The subject of another data set is Pseudomonas aeruginosa. Nature of the data set: Antibacterial activity against Pseudomonas aeruginosa by two-fold serial dilution method. Format: functional. The method in brief: (§3)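 Standard two-fold serial dilution in 96-well microtest plates following NCCLS. Top dilutions printed as 32, 16, 8, 4, 2, 1, 0.5 ug/mL. Wells inoculated and held at 37 °C for 24 h. Growth judged visually and by spectrophotometer, in triplicate. MIC is the lowest concentration giving complete growth inhibition.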

Data set [2] relates to Staphylococcus aureus. Nature of the data set: Antibacterial activity against Staphylococcus aureus ATCC 25923 by two-fold serial dilution method. Format: functional. The method in brief: as §3
A further data set deals with Escherichia coli. Nature of the data set: Antibacterial activity against Escherichia coli DH52 by two-fold serial dilution method. The format is functional. The procedure, abridged: as §3
Data set [3] has as its system Staphylococcus aureus. Nature of the data set: Antibacterial activity against methicillin-resistant Staphylococcus aureus N315 by two-fold serial dilution method. Format: functional. The procedure, abridged: as §2
The next data set relates to Pichia norvegensis. Nature of the data set: Antifungal activity against Candida mycoderma after 24 hrs by microbroth dilution method. Format: functional.
Another data set concerns Shigella dysenteriae. Kind of data set: Antibacterial activity against Shigella dysenteriae by two-fold serial dilution method. Format: functional. The procedure, abridged: as §2
A further data set relates to Candida albicans. Kind of data set: Antifungal activity against Candida albicans ATCC 76615 after 24 hrs by microbroth dilution method. The format is functional. The note with it: ATCC 76615, 24 h. The method in brief:
as §1

A further data set has as its system Streptococcus pneumoniae. Nature of the data set: Antibacterial activity against Streptococcus pneumoniae by two-fold serial dilution method. Format: functional. The method in brief:
as §3

For the next data set, the system named is Micrococcus luteus. Kind of data set: Antibacterial activity against Micrococcus luteus by two-fold serial dilution method. The format is functional. The method in brief: as §3
For another data set, the system named is Bacillus spizizenii. Nature of the data set: Antibacterial activity against Bacillus subtilis ATCC 6633 by two-fold serial dilution method. The format is functional. The procedure, abridged: as §3
A further data set has as its system Cyberlindnera jadinii. Kind of data set: Antifungal activity against Candida utilis after 24 hrs by microbroth dilution method. The format is functional. The note with it: Williopsis jadinii. The procedure, abridged:
as §1
In general terms: Dilution methods test growth across graded concentrations, often in twofold steps.

Data set [4] is described as follows: Dissociation constant, pKa of the compound by UV-spectroscopy. Format: physicochemical. The method in brief:
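DMSO stock at 4.0 × 10^-3 mol/L added to 2 mL of buffer, then shaken 10 min at room temperature. Buffers were acetate (pH 4.0–5.0), MES (5.5–6.5), HEPES (7.0–8.0) and CHES (8.5–9.4), each from 500 mM stocks. Scans ran 210–400 nm and were normalized. Absolute differences from the acid spectrum were summed at 244 and 308 nm, plotted against pH and fitted to obtain pKa.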

Data set [5] in a line: Aqueous solubility of the compound by UV-spectrophotometry. The format is physicochemical.
Data set [6] in a line: Octanol-water partition co-efficient, log P of the compound by shake flask method. The format is physicochemical.

In brackets after ≈: the same amount, converted by molar mass.

As for `O=C(O)c1cn(CC(O)Cn2cnc([N+](=O)[O-])c2)c2cc(Cl)c(F)cc2c1=O` (stereo not given), the MIC against Saccharomyces cerevisiae was found to be 64 µg/mL (≈ 156 µM); in data set [1] it was 2 µg/mL (≈ 4.87 µM); with Pseudomonas aeruginosa, 4 µg/mL (≈ 9.74 µM); in the data set with Staphylococcus aureus [2] it was 16 µg/mL (≈ 39 µM); with Escherichia coli, 32 µg/mL (≈ 77.9 µM); against Staphylococcus aureus [3], 8 µg/mL (≈ 19.5 µM). Moreover, the MIC against Pichia norvegensis came out at 128 µg/mL (≈ 312 µM); in the data set on Shigella dysenteriae it was 16 µg/mL (≈ 39 µM); against Candida albicans it was 128 µg/mL (≈ 312 µM); in the data set with Streptococcus pneumoniae it was 16 µg/mL (≈ 39 µM); with Micrococcus luteus, 8 µg/mL (≈ 19.5 µM); against Bacillus spizizenii, 8 µg/mL (≈ 19.5 µM). This compound also showed an MIC against Cyberlindnera jadinii of 256 µg/mL (≈ 623 µM).

On to `Cc1ncc([N+](=O)[O-])n1CC(O)Cn1cc(C(=O)O)c(=O)c2cc(F)cc(F)c21` (stereo not given), for which the MIC in the data set on Saccharomyces cerevisiae was found to be 64 µg/mL (≈ 157 µM); in data set [1], 16 µg/mL (≈ 39.2 µM); against Pseudomonas aeruginosa it was 2 µg/mL (≈ 4.9 µM); against Staphylococcus aureus [2], 16 µg/mL (≈ 39.2 µM); in the data set with Escherichia coli, 4 µg/mL (≈ 9.8 µM); in the data set with Staphylococcus aureus [3], 2 µg/mL (≈ 4.9 µM). In addition, the MIC against Pichia norvegensis was 128 µg/mL (≈ 313 µM); in the data set with Shigella dysenteriae it was 4 µg/mL (≈ 9.8 µM); in the data set on Candida albicans, 32 µg/mL (≈ 78.4 µM); against Streptococcus pneumoniae, 16 µg/mL (≈ 39.2 µM); in the data set with Micrococcus luteus, 2 µg/mL (≈ 4.9 µM); against Bacillus spizizenii it was 4 µg/mL (≈ 9.8 µM). The compound also yielded an MIC with Cyberlindnera jadinii of 512 µg/mL (≈ 1250 µM). The same compound returned a pKa in data set [4] of 5.33. In data set [5], this compound returned a solubility of 570 µg/mL (≈ 1400 µM). In data set [6], this compound registered a logP of -0.21.

For the compound `O=C(O)c1cn(CC(O)Cn2cnc([N+](=O)[O-])c2)c2c(F)cccc2c1=O` (stereo not given), the MIC in the data set with Saccharomyces cerevisiae amounted to 64 µg/mL (≈ 170 µM); in data set [1] it was 32 µg/mL (≈ 85 µM); in the data set on Pseudomonas aeruginosa, 8 µg/mL (≈ 21.3 µM); in the data set on Staphylococcus aureus [2] it was 16 µg/mL (≈ 42.5 µM); in the data set with Escherichia coli it was 4 µg/mL (≈ 10.6 µM); in the data set with Staphylococcus aureus [3] it was 4 µg/mL (≈ 10.6 µM). In addition, the MIC against Pichia norvegensis amounted to 128 µg/mL (≈ 340 µM); in the data set on Shigella dysenteriae it was 8 µg/mL (≈ 21.3 µM); in the data set on Candida albicans it was 128 µg/mL (≈ 340 µM); against Streptococcus pneumoniae, 32 µg/mL (≈ 85 µM); against Micrococcus luteus, 4 µg/mL (≈ 10.6 µM); in the data set with Bacillus spizizenii it was 4 µg/mL (≈ 10.6 µM). Also, the MIC in the data set on Cyberlindnera jadinii amounted to 512 µg/mL (≈ 1360 µM).

On to `COc1ccc2c(c1)c(=O)c(C(=O)O)cn2CC(O)Cn1c([N+](=O)[O-])cnc1C` (stereo not given), for which the MIC came to 256 µg/mL (≈ 636 µM) in the data set with Saccharomyces cerevisiae; 8 µg/mL (≈ 19.9 µM) in [1]; 512 µg/mL (≈ 1270 µM) against Pseudomonas aeruginosa; 32 µg/mL (≈ 79.5 µM) in the data set on Staphylococcus aureus [2]; 64 µg/mL (≈ 159 µM) with Escherichia coli; 8 µg/mL (≈ 19.9 µM) against Staphylococcus aureus [3]. In addition, the MIC with Pichia norvegensis stood at 512 µg/mL (≈ 1270 µM); against Shigella dysenteriae, 32 µg/mL (≈ 79.5 µM); against Candida albicans it was 128 µg/mL (≈ 318 µM); in the data set on Streptococcus pneumoniae it was 64 µg/mL (≈ 159 µM); against Micrococcus luteus, 512 µg/mL (≈ 1270 µM); in the data set with Bacillus spizizenii, 32 µg/mL (≈ 79.5 µM). Also, in the data set with Cyberlindnera jadinii, the MIC was determined as 128 µg/mL (≈ 318 µM). In data set [4], this compound came in with a pKa of 5.72. This compound displayed a solubility in data set [5] of 400 µg/mL (≈ 994 µM). In data set [6], this compound yielded a logP of -0.24.

With `Cc1ncc([N+](=O)[O-])n1CC(O)Cn1cc(C(=O)O)c(=O)c2cc(F)ccc21` (stereo not given), the MIC stood at 64 µg/mL (≈ 164 µM) against Saccharomyces cerevisiae; 32 µg/mL (≈ 82 µM) in data set [1]; 4 µg/mL (≈ 10.2 µM) with Pseudomonas aeruginosa; 8 µg/mL (≈ 20.5 µM) in the data set with Staphylococcus aureus [2]; 8 µg/mL (≈ 20.5 µM) in the data set with Escherichia coli; 2 µg/mL (≈ 5.12 µM) in the data set on Staphylococcus aureus [3]. For the same compound, the MIC in the data set on Pichia norvegensis was 256 µg/mL (≈ 656 µM); in the data set with Shigella dysenteriae, 1 µg/mL (≈ 2.56 µM); in the data set on Candida albicans, 128 µg/mL (≈ 328 µM); against Streptococcus pneumoniae, 8 µg/mL (≈ 20.5 µM); against Micrococcus luteus, 2 µg/mL (≈ 5.12 µM); against Bacillus spizizenii it was 16 µg/mL (≈ 41 µM). Also, it took 512 µg/mL (≈ 1310 µM) to inhibit growth against Cyberlindnera jadinii (MIC). This compound gave a pKa in data set [4] of 5.18. Moreover, the solubility in data set [5] worked out at 380 µg/mL (≈ 974 µM). The compound also yielded a lipophilicity (logP) in [6] of -0.13.

As for `O=C(O)c1cn(CC(O)Cn2cnc([N+](=O)[O-])c2)c2ccc(F)cc2c1=O` (stereo not given), the MIC against Saccharomyces cerevisiae stood at 64 µg/mL (≈ 170 µM); in [1], 8 µg/mL (≈ 21.3 µM); in the data set with Pseudomonas aeruginosa, 8 µg/mL (≈ 21.3 µM); against Staphylococcus aureus [2], 16 µg/mL (≈ 42.5 µM); in the data set with Escherichia coli, 8 µg/mL (≈ 21.3 µM); with Staphylococcus aureus [3] it was 8 µg/mL (≈ 21.3 µM). Moreover, the minimum inhibitory concentration (MIC) is 256 µg/mL (≈ 680 µM) against Pichia norvegensis; 8 µg/mL (≈ 21.3 µM) in the data set with Shigella dysenteriae; 64 µg/mL (≈ 170 µM) in the data set on Candida albicans; 8 µg/mL (≈ 21.3 µM) against Streptococcus pneumoniae; 16 µg/mL (≈ 42.5 µM) in the data set with Micrococcus luteus; 16 µg/mL (≈ 42.5 µM) against Bacillus spizizenii. Further, inhibition of growth against Cyberlindnera jadinii (MIC) required 128 µg/mL (≈ 340 µM).

Regarding `COc1ccc2c(c1)c(=O)c(C(=O)O)cn2CC(O)Cn1cnc([N+](=O)[O-])c1` (stereo not given), the MIC was determined as 512 µg/mL (≈ 1320 µM) in the data set on Saccharomyces cerevisiae; 32 µg/mL (≈ 82.4 µM) in [1]; 128 µg/mL (≈ 330 µM) in the data set with Pseudomonas aeruginosa; 64 µg/mL (≈ 165 µM) against Staphylococcus aureus [2]; 64 µg/mL (≈ 165 µM) with Escherichia coli; 16 µg/mL (≈ 41.2 µM) with Staphylococcus aureus [3]. In addition, the MIC was determined as 128 µg/mL (≈ 330 µM) in the data set on Pichia norvegensis; 16 µg/mL (≈ 41.2 µM) against Shigella dysenteriae; 128 µg/mL (≈ 330 µM) against Candida albicans; 64 µg/mL (≈ 165 µM) against Streptococcus pneumoniae; 256 µg/mL (≈ 659 µM) in the data set with Micrococcus luteus; 16 µg/mL (≈ 41.2 µM) in the data set on Bacillus spizizenii. The same compound registered a minimal inhibitory concentration (MIC) with Cyberlindnera jadinii of 128 µg/mL (≈ 330 µM).

Usually MIC stands for the lowest concentration found to suppress growth. Read a low MIC as a more susceptible organism. Usually pKa stands for the pH at which an ionisable group is half protonated. Low values mean a stronger acid or weaker base, high ones a weaker acid or stronger base. The solubility is how much of the substance goes into solution per volume. A higher solubility goes with a readily soluble substance. By logP is commonly meant the decadic logarithm of the partition coefficient of the neutral form, usually between octanol and water. The low end stands for a more hydrophilic compound, the high end for a more lipophilic compound.
